{"source": "paper PMC8830364", "about": "(Bioorganic & medicinal chemistry letters, 2021)", "key": {"[1]": {"assay": "Chemical stability in human plasma", "type": "in vitro ADME", "conditions": "pooled human plasma, 37 °C; for Stability in human plasma (in words): 2.5 μM, 0, 30, 60, 120 min; for Half time in human plasma: 2.5 μM, 0-120 min", "how_it_was_run": "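Test compound at 2.5 μM (below its K_M) incubated in pooled plasma from healthy volunteers at 37 °C, in triplicate, sampled at 0, 30, 60 and 120 min. Remaining analyte was quantified by LC-MS/MS in MRM mode. Degradation was treated as first-order: the slope of ln(concentration) versus time gave the rate constant k, from which t1/2 was calculated.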"}, "[2]": {"biological_target": "T1, Human neutrophil elastase (HNE) (Homo sapiens, UniProt P08246)", "T1 sequence (P08246 30-267)": "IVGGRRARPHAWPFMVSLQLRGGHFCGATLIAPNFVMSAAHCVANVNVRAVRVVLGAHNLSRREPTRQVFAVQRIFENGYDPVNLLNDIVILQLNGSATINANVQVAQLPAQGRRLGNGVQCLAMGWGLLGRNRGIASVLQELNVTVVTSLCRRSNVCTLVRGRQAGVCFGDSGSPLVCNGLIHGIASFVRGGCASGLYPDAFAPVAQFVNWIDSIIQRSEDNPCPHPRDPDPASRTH", "assay": "HNE inhibitory activity", "type": "biochemical", "conditions": "for HNE inhibitory activity (in words): as described"}, "[3]": {"assay": "Stability in aqueous buffer", "type": "physicochemical", "conditions": "for half-life: Half-life (t1/2) for the spontaneous hydrolysis"}}}
{"smiles": "Cc1cccc(C(=O)n2cc3c(n2)CCCC3=O)c1", "note": "[Compound 6a]", "values": [{"measurement": "Stability in human plasma (in words)", "setting": "[1]", "value": "rapid degradation rate"}, {"measurement": "Half time in human plasma", "setting": "[1]", "value": "~6", "unit": "min"}]}
{"smiles": "O=C1CCCc2nn(-c3cccc(C(F)(F)F)c3)cc21", "note": "[Compound 6c]", "values": [{"measurement": "Ki", "setting": "[2]", "value": "> 50", "unit": "µM"}, {"measurement": "HNE inhibitory activity (in words)", "setting": "[2]", "value": "complete inactivity"}]}
{"smiles": "O=C1CCCc2nn(Cc3cccc(C(F)(F)F)c3)cc21", "note": "[Compound 6d]", "values": [{"measurement": "Stability in human plasma (in words)", "setting": "[1]", "value": "maintained their spiked concentration for all of the incubation times"}, {"measurement": "Ki", "setting": "[2]", "value": "> 50", "unit": "µM"}, {"measurement": "HNE inhibitory activity (in words)", "setting": "[2]", "value": "complete inactivity"}]}
{"smiles": "O=C1CCCc2nn(Cc3ccccc3)cc21", "note": "[Compound 6e]", "values": [{"measurement": "Ki", "setting": "[2]", "value": "> 50", "unit": "µM"}, {"measurement": "HNE inhibitory activity (in words)", "setting": "[2]", "value": "complete inactivity"}]}
{"smiles": "CC(C)(C)OC(=O)N1CCN(C(=O)Cn2cc3c(n2)CCCC3=O)CC1", "note": "[Compound 6g]", "values": [{"measurement": "Ki", "setting": "[2]", "value": "> 50", "unit": "µM"}]}
{"smiles": "O=C1CCCc2nn(CC(=O)N3CCNCC3)cc21", "note": "[Compound 6h]", "values": [{"measurement": "Ki", "setting": "[2]", "value": "> 50", "unit": "µM"}]}
{"smiles": "Cc1cccc(C(=O)n2ncc3c2CCCC3=O)c1", "note": "[Compound 7a]", "values": [{"measurement": "Stability in human plasma (in words)", "setting": "[1]", "value": "rapid degradation rate"}, {"measurement": "Half time in human plasma", "setting": "[1]", "value": "~6", "unit": "min"}]}
{"smiles": "O=C1CCCc2c1cnn2-c1cccc(C(F)(F)F)c1", "note": "[Compound 7c]", "values": [{"measurement": "Ki", "setting": "[2]", "value": "> 50", "unit": "µM"}, {"measurement": "HNE inhibitory activity (in words)", "setting": "[2]", "value": "complete inactivity"}]}
{"smiles": "O=C1CCCc2c1cnn2Cc1cccc(C(F)(F)F)c1", "note": "[Compound 7d]", "values": [{"measurement": "Stability in human plasma (in words)", "setting": "[1]", "value": "maintained their spiked concentration for all of the incubation times"}, {"measurement": "Ki", "setting": "[2]", "value": "> 50", "unit": "µM"}, {"measurement": "HNE inhibitory activity (in words)", "setting": "[2]", "value": "complete inactivity"}]}
{"smiles": "O=C1CCCc2c1cnn2Cc1ccccc1", "note": "[Compound 7e]", "values": [{"measurement": "Ki", "setting": "[2]", "value": "> 50", "unit": "µM"}, {"measurement": "HNE inhibitory activity (in words)", "setting": "[2]", "value": "complete inactivity"}]}
{"smiles": "CC(C)(C)OC(=O)N1CCN(C(=O)Cn2ncc3c2CCCC3=O)CC1", "note": "[Compound 7g]", "values": [{"measurement": "Ki", "setting": "[2]", "value": "> 50", "unit": "µM"}]}
{"smiles": "O=C(C1CC1)n1cc2c(n1)CCC(Br)(Br)C2=O", "note": "[Compound 9b, 5,5-dibromo-2-(cyclopropanecarbonyl)-2,5,6,7-tetrahydro-4H-indazol-4-one]", "values": [{"measurement": "half-life", "setting": "[3]", "value": "235 ± 18.2", "unit": "min"}]}
{"smiles": "CC(C)(C)OC(=O)n1cc2c(n1)CCC(Br)C2=O", "note": "(stereo not drawn) [Compound 9e]", "values": [{"measurement": "Ki", "setting": "[2]", "value": "> 50", "unit": "µM"}, {"measurement": "HNE inhibitory activity (in words)", "setting": "[2]", "value": "low active or devoid of HNE inhibitory activity"}]}
{"smiles": "O=C1c2cn(CC(=O)N3CCN(c4ccccc4)CC3)nc2CCC1Br", "note": "(stereo not drawn) [Compound 9f]", "values": [{"measurement": "Ki", "setting": "[2]", "value": "> 50", "unit": "µM"}, {"measurement": "HNE inhibitory activity (in words)", "setting": "[2]", "value": "low active or devoid of HNE inhibitory activity"}]}
{"smiles": "O=C1c2cnn(C(=O)C3CC3)c2CCC1Br", "note": "(stereo not drawn) [Compound 10a]", "values": [{"measurement": "Half-life (t1/2) for the spontaneous hydrolysis", "setting": "[3]", "value": "38.7 ± 4.1", "unit": "min"}, {"measurement": "half-life", "setting": "[3]", "value": 53.9, "unit": "min"}]}
{"smiles": "O=C1c2cnn(CC(=O)N3CCN(c4ccccc4)CC3)c2CCC1Br", "note": "(stereo not drawn) [Compound 10d]", "values": [{"measurement": "Ki", "setting": "[2]", "value": "> 50", "unit": "µM"}, {"measurement": "HNE inhibitory activity (in words)", "setting": "[2]", "value": "low active or devoid of HNE inhibitory activity"}]}
{"smiles": "O=C(C1CC1)N(C(=O)C1CC1)C1CCCc2c1cnn2-c1ccccc1", "note": "(stereo not drawn) [Compound 14a]", "values": [{"measurement": "Ki", "setting": "[2]", "value": "> 50", "unit": "µM"}]}
{"smiles": "O=C(NC1CCCc2c1cnn2-c1ccccc1)C1CC1", "note": "(stereo not drawn) [Compound 14b]", "values": [{"measurement": "Ki", "setting": "[2]", "value": "> 50", "unit": "µM"}]}
{"smiles": "Cc1cccc(C(=O)NC2CCCc3c2cnn3-c2ccccc2)c1", "note": "(stereo not drawn) [Compound 14c]", "values": [{"measurement": "Ki", "setting": "[2]", "value": "> 50", "unit": "µM"}]}
